From ChEMBL document CHEMBL2150994, “Design, synthesis, and pharmacological evaluation of glutamate carboxypeptidase II (GCPII) inhibitors based on thioalkylbenzoic acid scaffolds” (J Med Chem, 2012)
Activity calls are given as the source filed them. No cut-off for these calls is given here.

Assays:
[1] = target: Glutamate carboxypeptidase 2 (Homo sapiens, UniProt Q04609); assay: Inhibition of human recombinant GCP2 using N-acetyl-L-aspartyl-[3H]-L-glutamate as substrate by microplate assay
Summary of the method: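 Radiometric enzyme assay using purified human recombinant GCPII with N-acetyl-L-aspartyl-[3H]-L-glutamate as substrate. IC50 was determined.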

[2] = AUC (0 to infinity) in fasted rat at 10 mg/kg, po; type: ADME, organism-based; set-up: time infinity, dose 10 mg/kg, route oral; settings: plasma
Summary of the method: (§1)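 Fasted rats dosed at 10 mg/kg intravenously (n = 4) or orally (n = 9). Plasma was sampled and the pharmacokinetic parameters Cmax, Tmax, AUCinf, CL/F, terminal t1/2 and oral bioavailability F were derived. Values are given as mean ± deviation for each route.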

[3] = Terminal half life in fasted rat at 10 mg/kg, iv; type: ADME, organism-based; set-up: dose 10 mg/kg, route intravenous; settings: in vivo, read-out: beta t1/2 (converted); summary of the method: as §1
Salmonella typhimurium [4] = assay: Mutagenic activity in Salmonella typhimurium TA98 by Ames test in absence of S9 fraction; type: toxicity, organism-based; settings: salmonella enterica subsp. enterica serovar typhimurium
Liver [5] = assay: Metabolic stability in mouse liver microsomes after 2 hrs; type: ADME, Microsome
Summary of the method: (§2)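 Compound was incubated with liver microsomes from mouse, rat, dog, monkey and human for 2 h. Metabolism was assessed by detection of compound turnover.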

Salmonella typhimurium [6] = assay: Mutagenic activity in Salmonella typhimurium TA1535 by Ames test in absence of S9 fraction; type: toxicity, organism-based; settings: salmonella enterica subsp. enterica serovar typhimurium
[7] = Inhibition of strychnine-sensitive glycine receptor at 10 uM
Summary of the method: (§3)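 Outsourced receptor binding and enzyme panel, covering NMDA receptor (agonist, glycine, phencyclidine and polyamine sites), AMPA, kainate, strychnine-sensitive glycine receptor and kidney-type glutaminase. Percent inhibition was measured at 10 μM, with glutaminase tested up to 100 μM.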

Salmonella typhimurium [8] = assay: Mutagenic activity in Salmonella typhimurium TA100 by Ames test in presence of S9 fraction; type: toxicity, organism-based; settings: salmonella enterica subsp. enterica serovar typhimurium
[9] = Terminal half life in fasted rat at 10 mg/kg, po; type: ADME, organism-based; set-up: dose 10 mg/kg, route oral; settings: in vivo, read-out: beta t1/2 (converted); summary of the method: as §1
[10] = Cmax in fasted rat at 10 mg/kg, po; type: ADME, organism-based; set-up: dose 10 mg/kg, route oral; settings: in vivo; summary of the method: as §1
Salmonella typhimurium [11] = assay: Mutagenic activity in Salmonella typhimurium TA1535 by Ames test in presence of S9 fraction; type: toxicity, organism-based; settings: salmonella enterica subsp. enterica serovar typhimurium
[12] = Inhibition of NMDA receptor phencyclidine binding site at 10 uM; summary of the method: as §3
[13] = Inhibition of kainate receptor at 10 uM; summary of the method: as §3
Salmonella typhimurium [14] = assay: Mutagenic activity in Salmonella typhimurium TA98 by Ames test in presence of S9 fraction; type: toxicity, organism-based; settings: salmonella enterica subsp. enterica serovar typhimurium
[15] = target: Voltage-gated inwardly rectifying potassium channel KCNH2 (Homo sapiens, UniProt Q12809); assay: Inhibition of human ERG upto 100 uM
Summary of the method: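 hERG channel assay run by an external contractor, with compound tested at concentrations up to 100 μM.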

[16] = Oral bioavailability in fasted rat at 10 mg/kg; type: ADME, organism-based; settings: in vivo; summary of the method: as §1
Liver [17] = assay: Metabolic stability in dog liver microsomes after 2 hrs; type: ADME, Canis lupus familiaris, Microsome; summary of the method: as §2
Rattus norvegicus = assay: Antinociceptive activity in rat chronic constriction injury neuropathic pain model assessed as reduction of thermal hyperalgesia at 0.1 mg/kg/day measured on day 8 and 12 relative to vehicle-treated control; type: functional, organism-based
Summary of the method: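 Rat chronic constriction injury model of neuropathic pain, after Bennett. Dosing was oral at 0.1 mg kg-1 day-1 against vehicle-treated controls. Read-out was thermal hyperalgesia on days 8 and 12, with significance at p < 0.05.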

Liver microsomes [18] = assay: Metabolic stability in human liver microsomes after 2 hrs; type: ADME, Microsome; summary of the method: as §2
Salmonella typhimurium [19] = assay: Mutagenic activity in Salmonella typhimurium TA1537 by Ames test in presence of S9 fraction; type: toxicity, organism-based; settings: salmonella enterica subsp. enterica serovar typhimurium
[20] = Inhibition of AMPA receptor at 10 uM; summary of the method: as §3
Liver microsomes [21] = assay: Metabolic stability in rat liver microsomes after 2 hrs; type: ADME, Microsome; summary of the method: as §2
[22] = Inhibition of NMDA receptor at 10 uM; summary of the method: as §3
[23] = Tmax in fasted rat at 10 mg/kg, po; type: ADME, organism-based; set-up: dose 10 mg/kg, route oral; settings: in vivo; summary of the method: as §1
[24] = Inhibition of NMDA receptor glycine binding site at 10 uM; summary of the method: as §3
[25] = target: T1, Glutaminase kidney isoform, mitochondrial (Homo sapiens) (UniProt O94925); assay: Inhibition of glutaminase kidney isoform at 100 uM
T1 sequence (whole entry): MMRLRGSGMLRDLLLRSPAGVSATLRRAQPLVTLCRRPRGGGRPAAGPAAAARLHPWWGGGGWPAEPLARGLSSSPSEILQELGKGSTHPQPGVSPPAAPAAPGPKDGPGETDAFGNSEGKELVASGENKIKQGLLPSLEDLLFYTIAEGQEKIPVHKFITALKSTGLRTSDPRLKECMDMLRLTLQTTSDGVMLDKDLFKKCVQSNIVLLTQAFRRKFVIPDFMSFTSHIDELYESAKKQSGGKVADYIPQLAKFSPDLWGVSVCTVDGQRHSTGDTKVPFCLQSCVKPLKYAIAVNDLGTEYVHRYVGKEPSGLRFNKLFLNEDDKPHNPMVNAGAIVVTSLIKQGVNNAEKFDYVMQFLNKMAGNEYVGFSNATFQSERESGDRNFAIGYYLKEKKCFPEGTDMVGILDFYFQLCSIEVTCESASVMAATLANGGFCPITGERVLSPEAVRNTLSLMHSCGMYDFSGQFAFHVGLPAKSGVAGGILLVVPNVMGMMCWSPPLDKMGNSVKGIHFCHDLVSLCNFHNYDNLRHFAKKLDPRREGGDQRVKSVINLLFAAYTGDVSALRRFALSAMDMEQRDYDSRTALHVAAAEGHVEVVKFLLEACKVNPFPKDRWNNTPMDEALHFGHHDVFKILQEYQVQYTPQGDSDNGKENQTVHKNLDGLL

[26] = Apparent oral clearance in fasted rat at 10 mg/kg, iv; type: ADME, organism-based; set-up: dose 10 mg/kg, route oral; settings: in vivo; summary of the method: as §1
[27] = AUC (0 to infinity) in fasted rat at 10 mg/kg, iv; type: ADME, organism-based; set-up: time infinity, dose 10 mg/kg, route intravenous; settings: plasma; summary of the method: as §1
[28] = Apparent oral clearance in fasted rat at 10 mg/kg; type: ADME, organism-based; set-up: dose 10 mg/kg, route oral; settings: in vivo; summary of the method: as §1
[29] = Metabolic stability in monkey liver microsomes after 2 hrs; type: ADME, Macaca mulatta, Microsome; settings: rhesus monkey; summary of the method: as §2
Salmonella typhimurium [30] = assay: Mutagenic activity in Salmonella typhimurium TA100 by Ames test in absence of S9 fraction; type: toxicity, organism-based; settings: salmonella enterica subsp. enterica serovar typhimurium
[31] = Inhibition of NMDA receptor polyamine binding site at 10 uM; summary of the method: as §3
Salmonella typhimurium [32] = assay: Mutagenic activity in Salmonella typhimurium TA1537 by Ames test in absence of S9 fraction; type: toxicity, organism-based; settings: salmonella enterica subsp. enterica serovar typhimurium

Sequence of Glutamate carboxypeptidase 2 (Q04609 whole entry): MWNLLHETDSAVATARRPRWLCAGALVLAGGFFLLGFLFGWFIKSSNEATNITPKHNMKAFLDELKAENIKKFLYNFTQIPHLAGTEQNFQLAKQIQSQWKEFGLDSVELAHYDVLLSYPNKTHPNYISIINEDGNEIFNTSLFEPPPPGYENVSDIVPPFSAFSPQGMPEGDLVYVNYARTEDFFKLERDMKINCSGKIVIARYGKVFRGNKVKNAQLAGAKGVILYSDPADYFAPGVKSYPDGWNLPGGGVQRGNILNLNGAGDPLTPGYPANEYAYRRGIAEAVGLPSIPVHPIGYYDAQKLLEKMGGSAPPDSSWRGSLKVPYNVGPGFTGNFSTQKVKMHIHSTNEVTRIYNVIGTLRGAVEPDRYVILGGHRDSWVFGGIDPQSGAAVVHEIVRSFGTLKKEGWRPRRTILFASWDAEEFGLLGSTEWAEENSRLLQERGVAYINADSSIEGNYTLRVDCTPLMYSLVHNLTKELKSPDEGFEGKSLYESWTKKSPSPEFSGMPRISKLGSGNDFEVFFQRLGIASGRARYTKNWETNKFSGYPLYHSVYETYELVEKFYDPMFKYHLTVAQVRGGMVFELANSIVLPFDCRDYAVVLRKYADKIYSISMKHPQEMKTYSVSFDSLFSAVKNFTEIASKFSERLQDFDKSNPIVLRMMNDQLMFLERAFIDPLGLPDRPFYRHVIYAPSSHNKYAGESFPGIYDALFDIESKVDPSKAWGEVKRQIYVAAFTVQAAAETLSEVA
Sequence of Voltage-gated inwardly rectifying potassium channel KCNH2 (Q12809 whole entry): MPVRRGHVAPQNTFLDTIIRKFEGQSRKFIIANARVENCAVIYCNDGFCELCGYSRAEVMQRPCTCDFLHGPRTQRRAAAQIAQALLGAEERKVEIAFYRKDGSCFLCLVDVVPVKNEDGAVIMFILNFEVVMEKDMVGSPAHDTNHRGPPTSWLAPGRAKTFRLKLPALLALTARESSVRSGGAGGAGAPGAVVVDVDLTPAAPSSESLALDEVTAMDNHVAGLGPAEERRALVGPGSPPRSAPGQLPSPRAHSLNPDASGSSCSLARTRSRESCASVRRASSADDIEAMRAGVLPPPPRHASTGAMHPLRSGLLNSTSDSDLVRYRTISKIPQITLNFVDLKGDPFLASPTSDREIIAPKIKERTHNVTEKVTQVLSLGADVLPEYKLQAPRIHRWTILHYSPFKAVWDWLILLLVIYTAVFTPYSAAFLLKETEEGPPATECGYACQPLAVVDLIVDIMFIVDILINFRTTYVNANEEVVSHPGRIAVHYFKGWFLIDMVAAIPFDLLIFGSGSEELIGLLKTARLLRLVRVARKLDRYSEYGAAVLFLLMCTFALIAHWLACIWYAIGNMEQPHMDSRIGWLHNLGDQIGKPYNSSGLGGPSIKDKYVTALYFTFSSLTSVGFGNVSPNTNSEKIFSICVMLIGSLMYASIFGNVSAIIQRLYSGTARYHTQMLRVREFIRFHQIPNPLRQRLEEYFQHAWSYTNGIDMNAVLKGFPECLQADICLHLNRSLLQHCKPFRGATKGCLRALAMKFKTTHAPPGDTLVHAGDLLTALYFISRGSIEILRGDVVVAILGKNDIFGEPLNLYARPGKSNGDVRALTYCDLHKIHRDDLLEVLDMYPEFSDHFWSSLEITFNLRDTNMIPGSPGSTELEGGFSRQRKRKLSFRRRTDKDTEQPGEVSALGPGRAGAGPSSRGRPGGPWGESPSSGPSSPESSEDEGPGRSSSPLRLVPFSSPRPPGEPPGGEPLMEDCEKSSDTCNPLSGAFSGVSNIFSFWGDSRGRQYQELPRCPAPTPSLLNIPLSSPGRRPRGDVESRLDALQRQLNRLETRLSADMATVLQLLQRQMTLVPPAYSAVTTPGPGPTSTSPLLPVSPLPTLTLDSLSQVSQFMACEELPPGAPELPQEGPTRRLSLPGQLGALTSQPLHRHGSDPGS

With `O=C(O)c1ccc(COc2ccc(CS)cc2C(=O)O)cc1` as the compound, how does the IC50 [1] read?
Its IC50 is 16 nM.

With `O=C(O)c1ccccc1COc1ccc(CS)cc1C(=O)O` as the compound, how does the IC50 [1] read?
The IC50 was 41 nM.

Which IC50 [1] does the source give for `O=C(O)c1cccc(CS)c1` here?
Its IC50 is 1300 nM.

With `O=C(O)c1cccc(COc2cccc(CCS)c2C(=O)O)c1` as the compound, how does the IC50 [1] read?
Its IC50 is 69 nM.

For `O=C(O)CCC(CCCS)C(=O)O` (centres undefined), which AUC(0-inf) [2] is on record?
Its AUC(0-inf) is 1820 ng·h/mL.

With `O=C(O)c1cccc(-c2ccc(CS)cc2C(=O)O)c1` as the compound, how does the IC50 [1] read?
Its IC50 is 38 nM.

Which half-life [3] does the source give for `O=C(O)c1cccc(-c2cccc(CCS)c2C(=O)O)c1` here?
Its half-life is 3.6 h.

What about the Activity (Salmonella typhimurium [4]) of the same compound?
Its Activity is “Non-toxic”.

What about the Stability (Liver [5]) of the same compound?
The Stability was “Stable”.

And the Activity (Salmonella typhimurium [6])?
The Activity was “Non-toxic”.

What about the inhibition [7] of the same compound?
Its inhibition is “inactive”.

What about the Activity (Salmonella typhimurium [8]) of the same compound?
Its Activity is “Non-toxic”.

And the half-life [9]?
The half-life was 3.2 h.

And the Cmax [10]?
Its Cmax is 7100 ng/mL.

And the Activity (Salmonella typhimurium [11])?
The Activity was “Non-toxic”.

And the inhibition [12]?
The inhibition was “inactive”.

What about the inhibition [13] of the same compound?
Its inhibition is “inactive”.

What about the Activity (Salmonella typhimurium [14]) of the same compound?
Its Activity is “Non-toxic”.

What about the “inhibition (INH)” value [15] of the same compound?
Its value is “Not Active”.

What about the bioavailability [16] of the same compound?
The bioavailability was 37%.

And the Stability (Liver [17])?
Its Stability is “Stable”.

What about the Activity (Rattus norvegicus) of the same compound?
Its Activity is “Active”.

What about the Stability (Liver microsomes [18]) of the same compound?
The Stability was “Stable”.

What about the Activity (Salmonella typhimurium [19]) of the same compound?
Its Activity is “Non-toxic”.

What about the inhibition [20] of the same compound?
The inhibition was “inactive”.

What about the Stability (Liver microsomes [21]) of the same compound?
Its Stability is “Stable”.

And the inhibition [22]?
Its inhibition is less than 5%.

What about the Tmax [23] of the same compound?
Its Tmax is 1.1 h.

And the inhibition [24]?
Its inhibition is 12%.

And the inhibition [25]?
The inhibition was “inactive”.

And the CL/F [26]?
Its CL/F is 4.45 mL/min/kg.

What about the AUC(0-inf) [27] of the same compound?
Its AUC(0-inf) is 90600 ng·h/mL.

And the AUC(0-inf) [2]?
Its AUC(0-inf) is 33800 ng·h/mL.

What about the CL/F [28] of the same compound?
The CL/F was 5.3 mL/min/kg.

And the Stability [29]?
Its Stability is “Stable”.

What about the Activity (Salmonella typhimurium [30]) of the same compound?
The Activity was “Non-toxic”.

What about the inhibition [31] of the same compound?
Its inhibition is “inactive”.

What about the Activity (Salmonella typhimurium [32]) of the same compound?
The Activity was “Non-toxic”.

Which IC50 [1] does the source give for `O=C(O)c1ccc(COc2cccc(CCS)c2C(=O)O)cc1` here?
Its IC50 is 200 nM.

For `O=C(O)c1cccc(COc2ccc(CS)cc2C(=O)O)c1`, which IC50 [1] is on record?
Its IC50 is 2 nM.

With `O=C(O)c1ccccc1-c1cccc(CCS)c1C(=O)O` as the compound, how does the IC50 [1] read?
Its IC50 is 230 nM.

With `O=C(O)c1cc(CS)ccc1-c1ccccc1` as the compound, how does the IC50 [1] read?
The IC50 was 5700 nM.

With `O=C(O)c1ccc(-c2ccc(CS)cc2C(=O)O)cc1` as the compound, how does the IC50 [1] read?
The IC50 was 52 nM.

With `O=C(O)c1ccccc1-c1ccc(CS)cc1C(=O)O` as the compound, how does the IC50 [1] read?
Its IC50 is 340 nM.

For `O=C(O)c1c(CCS)cccc1OCc1ccccc1`, which IC50 [1] is on record?
Its IC50 is 200 nM.

With `O=C(O)c1ccc(-c2cccc(CCS)c2C(=O)O)cc1` as the compound, how does the IC50 [1] read?
The IC50 was 7 nM.

Which IC50 [1] does the source give for `O=C(O)c1ccccc1CCS` here?
Its IC50 is 930 nM.

With `O=C(O)c1c(CCS)cccc1-c1ccccc1` as the compound, how does the IC50 [1] read?
The IC50 was 1400 nM.

For `O=C(O)c1ccccc1COc1cccc(CCS)c1C(=O)O`, which IC50 [1] is on record?
The IC50 was 140 nM.
